Assay results reported in ChEMBL document CHEMBL1155468, “Syntheses and evaluation of anticonvulsant profile and teratogenicity of novel amide derivatives of branched aliphatic carboxylic acids with 4-aminobenzensulfonamide” (J Med Chem, 2010).
The source made the active and inactive calls. The rule behind the calls is not given here.

Legend:
Mus musculus [1] = assay: Anticonvulsant activity in CF1 albino mouse assessed as inhibition of subcutaneous pentylenetetrazole-induced seizures at 30 mg/kg, ip after 0.5 hrs; assay type: functional, organism-based; design: dose 30 mg/kg
Outline: (§1)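 Adult male CF no. 1 albino mice (18-25 g) dosed ip with compound suspended in 0.5% methylcellulose (0.01 mL/g). Convulsant: pentylenetetrazol dissolved in 0.9% saline as a 0.85% solution for mice, given subcutaneously.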

Mus musculus [2] = assay: Anticonvulsant activity in CF1 albino mouse assessed as inhibition of subcutaneous pentylenetetrazole-induced seizures at 100 mg/kg, ip after 0.5 hrs; assay type: functional, organism-based; design: dose 100 mg/kg; outline: as §1
Mus musculus [3] = assay: Anticonvulsant activity in CF1 albino mouse assessed as inhibition of subcutaneous pentylenetetrazole-induced seizures at 300 mg/kg, ip after 0.5 hrs; assay type: functional, organism-based; design: dose 300 mg/kg; outline: as §1
Mus musculus [4] = assay: Anticonvulsant activity in CF1 albino mouse assessed as inhibition of subcutaneous pentylenetetrazole-induced seizures at 30 mg/kg, ip after 4 hrs; assay type: functional, organism-based; design: dose 30 mg/kg; outline: as §1
Mus musculus [5] = assay: Anticonvulsant activity in CF1 albino mouse assessed as inhibition of subcutaneous pentylenetetrazole-induced seizures at 100 mg/kg, ip after 4 hrs; assay type: functional, organism-based; design: dose 100 mg/kg; outline: as §1
Mus musculus [6] = assay: Anticonvulsant activity in CF1 albino mouse assessed as inhibition of maximal electroshock-induced seizures at 30 mg/kg, ip after 0.5 hrs; assay type: functional, organism-based; design: dose 30 mg/kg
Outline: (§2)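 Test compounds suspended in 0.5% methylcellulose and given ip to adult male CF no. 1 albino mice (18-25 g) at 0.01 mL/g body weight before maximal electroshock challenge.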

Mus musculus [7] = assay: Anticonvulsant activity in CF1 albino mouse assessed as inhibition of maximal electroshock-induced seizures at 100 mg/kg, ip after 0.5 hrs; assay type: functional, organism-based; design: dose 100 mg/kg; outline: as §2
Mus musculus [8] = assay: Anticonvulsant activity in CF1 albino mouse assessed as inhibition of maximal electroshock-induced seizures at 300 mg/kg, ip after 0.5 hrs; assay type: functional, organism-based; design: dose 300 mg/kg; outline: as §2
Mus musculus [9] = assay: Anticonvulsant activity in CF1 albino mouse assessed as inhibition of maximal electroshock-induced seizures at 30 mg/kg, ip after 4 hrs; assay type: functional, organism-based; design: dose 30 mg/kg; outline: as §2
Mus musculus [10] = assay: Anticonvulsant activity in CF1 albino mouse assessed as inhibition of maximal electroshock-induced seizures at 300 mg/kg, ip after 4 hrs; assay type: functional, organism-based; design: dose 300 mg/kg; outline: as §2
Mus musculus [11] = assay: Anticonvulsant activity in CF1 albino mouse assessed as inhibition of subcutaneous pentylenetetrazole-induced seizures at 300 mg/kg, ip after 4 hrs; assay type: functional, organism-based; design: dose 300 mg/kg; outline: as §1
Mus musculus [12] = assay: Neurotoxicity in CF1 albino mouse assessed as motor impairment at 30 mg/kg, ip after 0.5 hrs; assay type: toxicity, organism-based; design: dose 30 mg/kg, route intraperitoneal; conditions: in vivo
Mus musculus [13] = assay: Neurotoxicity in CF1 albino mouse assessed as motor impairment at 100 mg/kg, ip after 0.5 hrs; assay type: toxicity, organism-based; design: dose 100 mg/kg, route intraperitoneal; conditions: in vivo
Mus musculus [14] = assay: Neurotoxicity in CF1 albino mouse assessed as motor impairment at 300 mg/kg, ip after 0.5 hrs; assay type: toxicity, organism-based; design: dose 300 mg/kg, route intraperitoneal; conditions: in vivo
Mus musculus [15] = assay: Neurotoxicity in CF1 albino mouse assessed as motor impairment at 30 mg/kg, ip after 4 hrs; assay type: toxicity, organism-based; design: dose 30 mg/kg, route intraperitoneal; conditions: in vivo
Mus musculus [16] = assay: Neurotoxicity in CF1 albino mouse assessed as motor impairment at 100 mg/kg, ip after 4 hrs; assay type: toxicity, organism-based; design: dose 100 mg/kg, route intraperitoneal; conditions: in vivo
Mus musculus [17] = assay: Neurotoxicity in CF1 albino mouse assessed as motor impairment at 300 mg/kg, ip after 4 hrs; assay type: toxicity, organism-based; design: dose 300 mg/kg, route intraperitoneal; conditions: in vivo
Rattus norvegicus [18] = assay: Neurotoxicity in Sprague-Dawley rat assessed as motor impairment at 30 mg/kg, po after 0.25 to 4 hrs; conditions: in vivo
Rattus norvegicus [19] = assay: Anticonvulsant activity in Sprague-Dawley rat assessed as inhibition of maximal electroshock-induced seizures at 30 mg/kg, po after 30 mins
Rattus norvegicus [20] = assay: Anticonvulsant activity in Sprague-Dawley rat assessed as inhibition of maximal electroshock-induced seizures at 30 mg/kg, po after 15 mins
Mus musculus [21] = assay: Anticonvulsant activity in CF1 albino mouse assessed as inhibition of maximal electroshock-induced seizures at 100 mg/kg, ip after 4 hrs; assay type: functional, organism-based; design: dose 100 mg/kg; outline: as §2
Rattus norvegicus [22] = assay: Anticonvulsant activity in Sprague-Dawley rat assessed as inhibition of maximal electroshock-induced seizures at 30 mg/kg, po after 1 hr
Rattus norvegicus [23] = assay: Anticonvulsant activity in Sprague-Dawley rat assessed as inhibition of maximal electroshock-induced seizures at 30 mg/kg, po after 2 hrs
Rattus norvegicus [24] = organism: Rattus norvegicus; assay: Protective index, ratio of TD50 for rat to ED50 for maximal electroshock-induced rat seizure model
Rattus norvegicus [25] = assay: Anticonvulsant activity in Sprague-Dawley rat assessed as inhibition of maximal electroshock-induced seizures at 30 mg/kg, po after 4 hrs

Row | Structure (SMILES) | Activity (Mus musculus [1]) | Activity (Mus musculus [2]) | Activity (Mus musculus [3]) | Activity (Mus musculus [4]) | Activity (Mus musculus [5]) | Activity (Mus musculus [6]) | Activity (Mus musculus [7]) | Activity (Mus musculus [8]) | Activity (Mus musculus [9]) | Activity (Mus musculus [10]) | Activity (Mus musculus [11]) | Activity (Mus musculus [12]) | Activity (Mus musculus [13]) | Activity (Mus musculus [14]) | Activity (Mus musculus [15]) | Activity (Mus musculus [16]) | Activity (Mus musculus [17]) | Activity (Rattus norvegicus [18]) | Activity (Rattus norvegicus [19]) | Activity (Rattus norvegicus [20]) | other results
1 | CC(C)(C)CC(=O)NCc1ccc(S(N)(=O)=O)cc1 | inactive | inactive | inactive | inactive | inactive | inactive | inactive | inactive | inactive | Active | inactive | Non-toxic | Non-toxic | Non-toxic | Non-toxic | Non-toxic | Non-toxic | Non-toxic | inactive | inactive | –
2 | CC(C)C(C(=O)Nc1ccc(S(N)(=O)=O)cc1)C(C)C | inactive | inactive | inactive | inactive | inactive | inactive | inactive | inactive | inactive | inactive | inactive | Non-toxic | Non-toxic | Non-toxic | Non-toxic | Non-toxic | Non-toxic | Non-toxic | inactive | inactive | Activity (Mus musculus [21]): inactive; Activity (Rattus norvegicus [22]): inactive; Activity (Rattus norvegicus [23]): inactive
3 | CC1(C)C(C(=O)Nc2nnc(S(N)(=O)=O)s2)C1(C)C | – | – | – | – | – | – | – | – | – | – | – | – | – | – | – | – | – | – | – | – | Ratio TD50/ED50 (Rattus norvegicus [24]): >50
4 | CCCC(CCC)C(=O)Nc1nnc(S(N)(=O)=O)s1 | – | – | – | – | – | – | – | – | – | – | – | – | – | – | – | – | – | – | – | – | Ratio TD50/ED50 (Rattus norvegicus [24]): >50
5 | CCC(C)C(C(=O)Nc1ccc(S(N)(=O)=O)cc1)C(C)C (centres undefined) | inactive | inactive | inactive | inactive | inactive | inactive | inactive | inactive | inactive | inactive | inactive | Non-toxic | Non-toxic | Non-toxic | Non-toxic | Non-toxic | Non-toxic | Non-toxic | inactive | inactive | Activity (Mus musculus [21]): inactive; Activity (Rattus norvegicus [23]): inactive; Activity (Rattus norvegicus [25]): inactive
6 | CCC(C(=O)Nc1ccc(S(N)(=O)=O)cc1)C(C)(C)C (centres undefined) | inactive | inactive | inactive | inactive | inactive | inactive | inactive | inactive | inactive | Active | inactive | Non-toxic | Non-toxic | Non-toxic | Non-toxic | Non-toxic | Non-toxic | Non-toxic | inactive | inactive | Activity (Rattus norvegicus [22]): inactive
7 | CCC(C)C(CC)C(=O)Nc1ccc(S(N)(=O)=O)cc1 (centres undefined) | inactive | inactive | inactive | inactive | inactive | inactive | – | – | inactive | Active | inactive | Non-toxic | Non-toxic | Non-toxic | Non-toxic | Non-toxic | Non-toxic | Non-toxic | inactive | inactive | Activity (Mus musculus [21]): Active; Activity (Rattus norvegicus [23]): Active
